# Pf Dd2 inh: blocks growth of Plasmodium falciparum Dd2 parasites | 94,000 compounds, 2.3% hits | P. falciparum Dd2 growth, SYBR Green, 72 h; stronger effect = lower value | activity change, % at 10 µM; in the data active = activity change below about -80%; inconclusive = no clear call, values can overlap the other calls
# KDM4C inh: blocks human GASC-1 (KDM4C) demethylase activity; Q9H3R0; GST-KDM4C 2-372, H3K9me3 peptide, LANCE TR-FRET; inhibition, % at 12.5 µM; 96,000 compounds, 0.15% hits; AID 720574;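 active = mean replicate inhibition above about 25%, with at least 55% of replicates also reaching it, limit read from the data, passing the limit was not always enough; inconclusive = only one of those two conditions met; inactive = neither condition met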
#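 Material: N-terminal GST-fused human GASC-1 (KDM4C) fragment, residues 2-372. Input: 10 nM enzyme. Incubation: enzyme reaction 30 min, then detection 60 min, both room temperature. Doses: one test concentration per compound. Read-out basis: inhibition from TR-FRET ratio decrease. Detection: LANCE TR-FRET, excitation 340 nm, emissions 618 and 671 nm.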
# IDH1 mut inh: inhibitors of human IDH1 R132H; O75874; inhibition, % at 10 µM; IDH1 R132H reductase, diaphorase/resazurin fluorescence, 60 min; AID 624101; 70,000 compounds, 0.18% hits; in the data active = inhibition above about 34%; inconclusive = no clear call, values can overlap the other calls; inactive = below about 11%;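 note: 0% = DMSO and 100% = no enzyme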
# Target sequence (O75874 whole entry R132H): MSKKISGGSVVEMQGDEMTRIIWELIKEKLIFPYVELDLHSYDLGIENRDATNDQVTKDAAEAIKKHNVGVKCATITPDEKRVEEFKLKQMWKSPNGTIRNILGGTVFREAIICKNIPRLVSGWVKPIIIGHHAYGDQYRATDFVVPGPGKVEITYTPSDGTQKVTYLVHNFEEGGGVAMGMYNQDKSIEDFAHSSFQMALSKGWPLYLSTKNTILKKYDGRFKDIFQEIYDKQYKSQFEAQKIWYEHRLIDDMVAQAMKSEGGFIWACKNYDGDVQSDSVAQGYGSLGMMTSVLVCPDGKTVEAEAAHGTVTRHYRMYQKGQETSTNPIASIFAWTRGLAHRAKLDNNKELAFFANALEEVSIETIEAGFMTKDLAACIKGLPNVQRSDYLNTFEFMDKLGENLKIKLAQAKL
# T cruzi growth-1: blocks T. cruzi growth in NIH3T3 culture; T. cruzi beta-gal in NIH3T3, GalScreen luminescence, 90 h; inhibition, % at 8.34 µM; 77,000 compounds, 5.9% hits; AID 624255;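 active = mean inhibition above about 93%, with at least 55% of replicates each passing it, limit read from the data, passing the limit was not always enough; inconclusive = only one of those two conditions holds; inactive = neither condition holds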
# T cruzi growth-2: Trypanosoma cruzi proliferation inhibition; 5,600 compounds, 72% hits; shares compounds with T cruzi growth-1; inhibition, % at 8.35 µM; T. cruzi beta-gal in NIH3T3, GalScreen luminescence, 90 h;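 active = mean replicate inhibition above about 95% and at least 55% of replicates individually reaching it, limit read from the data; inconclusive = only one of the two criteria is met; inactive = neither criterion is met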
# T cruzi growth-3: Trypanosoma cruzi proliferation inhibition; shares compounds with T cruzi growth-1; T. cruzi beta-gal in NIH3T3, GalScreen luminescence, 90 h; inhibition, % at 2.09 µM; 5,600 compounds, 21% hits;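 active = mean inhibition above about 95%, with at least 55% of replicates also reaching it, limit read from the data; inconclusive = meets just one of the two conditions; inactive = meets neither condition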;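 note: plate controls were neutral control median for no effect and positive control median for full effect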
# 3T3 cytotox: cytotoxicity in mouse NIH/3T3 fibroblasts. cytotoxicity (signal decrease), % at 8.35 µM. 5,600 compounds, 14% hits. shares compounds with T cruzi growth-1. NIH/3T3 viability, CellTiter-Glo ATP luminescence, 90 h;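 active = mean signal decrease across replicates above about 35% based on untreated-well scatter, with enough replicates individually passing, limit read from the data; inconclusive = no rule stated though some were filed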;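 note: 0% = median of neutral control wells and 100% = median of positive control wells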
# NIH3T3 tox 2: kills mouse NIH/3T3 fibroblasts; shares compounds with T cruzi growth-1; NIH/3T3 viability, CellTiter-Glo ATP luminescence, 90 h; inhibition, % at 24.9 µM; 5,600 compounds, 56% hits; AID 651744;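 active = mean loss of cell viability signal at or above a set limit, and enough replicates individually reaching it; inconclusive = meets only the mean limit or only the replicate share; inactive = meets neither condition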;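 note: 0% = median of neutral control wells and 100% = median of positive control wells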
# * hit, by the source's call; ? = inconclusive; . = not tested or not shown. In the library only some 5.9% were active in any assay of this set; here they are far more common.
SMILES,Pf Dd2 inh,KDM4C inh,IDH1 mut inh,T cruzi growth-1,T cruzi growth-2,T cruzi growth-3,3T3 cytotox,NIH3T3 tox 2
Cc1ccc(S(=O)(=O)Nc2ccc3c(c2)C(=O)N([C@@H](C)CO)C[C@@H](C)[C@@H](CN(C)C(=O)C2CCCCC2)OCCCC[C@H](C)O3)cc1,-57,1,.,44,.,.,.,.
CCCC#Cc1ccc2c(c1)O[C@@H](CN(C)Cc1cccnc1)[C@@H](C)CN([C@H](C)CO)S2(=O)=O,15,2,15,109*,101*,96*,?,29*
C[C@@H]1CN([C@H](C)CO)C(=O)Cc2cc(NS(=O)(=O)c3ccc(Cl)cc3)ccc2O[C@H]1CN(C)Cc1ccccc1,2,0,0,100*,110*,103*,7,16
CNC[C@@H]1Oc2ccc(NS(=O)(=O)c3c(C)noc3C)cc2C(=O)N([C@@H](C)CO)C[C@@H]1C,40,0,1,-6,.,.,.,.
CCc1cnc(N2[C@H](C#N)[C@H](c3ccc(C#CC(C)C)cc3)[C@@H]2CO)s1,-38,-1,.,96*,100*,113*,6,0
COc1ccccc1S(=O)(=O)N(C)C[C@H]1Oc2cc(C#CCC3CCCC3)ccc2S(=O)(=O)N([C@@H](C)CO)C[C@@H]1C,-55,14,0,.,.,.,.,.
CN1c2ccc(-c3ccc(C#N)cc3)cc2[C@@H]2[C@@H](CCN2C(=O)c2cccc(F)c2)[C@H]1CO,25,1,.,?,110*,103*,25,82*
COc1ccccc1C#Cc1cnc2c(c1)C(=O)N([C@H](C)CO)C[C@@H](C)[C@@H](CN(C)S(=O)(=O)c1cn(C)cn1)O2,2,1,0,.,.,.,.,.
CC(C)CC#Cc1cnc2c(c1)C(=O)N([C@H](C)CO)C[C@H](C)[C@H](CN(C)S(=O)(=O)c1cccs1)O2,-36,-4,1,41,.,.,.,.
C[C@H]1CN([C@@H](C)CO)C(=O)c2ccccc2-c2ccccc2CO[C@H]1CN(C)S(=O)(=O)c1ccc(C(F)(F)F)cc1,-81*,1,.,108*,105*,55,14,5
COc1ccccc1CNC(=O)C[C@H]1CC[C@@H]2[C@H](COC[C@H](O)CN2Cc2cccc(-c3ccncc3)c2)O1,.,3,.,121*,102*,94,24,25*
C[C@@H]1CN([C@@H](C)CO)C(=O)c2cccc(NC(=O)c3cnccn3)c2O[C@@H]1CN(C)Cc1ccc(C(=O)Nc2ccccc2N)cc1,-92*,-1,.,106*,93,84,47*,91*
CO[C@@H]1CN(C)C(=O)c2ccc(NC(=O)C3CC3)cc2OC[C@H](C)N(C(=O)c2ccccc2F)C[C@H]1C,17,-1,0,9,.,.,.,.
COc1ccc(-c2ccc3c(c2)[C@@H]2[C@@H](CCN2C(=O)C2CC2)[C@@H](CO)N3C)cc1,-4,2,.,101*,107*,109*,-6,50*
Cc1ccc(S(=O)(=O)N(C)C[C@H]2Oc3c(cccc3N(C)C)C(=O)N([C@H](C)CO)C[C@H]2C)cc1,13,0,0,-21,.,.,.,.
C[C@@H]1CN([C@@H](C)CO)C(=O)Cc2cc(N(C)C)ccc2O[C@H]1CN(C)CC1CCCCC1,-42,.,-5,0,.,.,.,.
CCCNC(=O)[C@H]1[C@H](CO)[C@H]2Cn3c(ccc(-c4cccc(OC)c4)c3=O)[C@@H]1N2C(=O)NCCC,0,-1,.,47,.,.,.,.
C[C@@H]1CN([C@H](C)CO)C(=O)c2cc(NS(=O)(=O)c3ccc(Cl)cc3)ccc2O[C@H]1CN(C)Cc1ccc(C(=O)O)cc1,6,1,1,96,.,.,.,.
